Consider ten molecules from ChEMBL document CHEMBL4699593, “Identification of 2,4-Disubstituted Imidazopyridines as Hemozoin Formation Inhibitors with Fast-Killing Kinetics and In Vivo Efficacy in the Plasmodium falciparum NSG Mouse Model” (J Med Chem, 2020).

Each structure is given as a SMILES string. Converted amounts (≈) assume the structure as drawn. Bounds are passed on as bounds.

In data set [1] the test system is Plasmodium falciparum. Put plainly: Antiplasmodial activity against multidrug-sensitive asexual blood stage Plasmodium falciparum NF54 strain assessed as reduction in parasite growth after 72 hrs by NBT reagent based LDH assay. It is filed as functional, organism-based. The following applies: NF54, 72 h.
Data set [2] concerns Plasmodium falciparum. The data set is described as follows: Antiplasmodial activity against multidrug-resistant asexual blood stage Plasmodium falciparum K1 strain assessed as reduction in parasite growth after 72 hrs by NBT reagent based LDH assay. The following applies: K1, 72 h. It is filed as functional, organism-based. The method in brief: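 Asexual blood-stage K1 (multidrug-resistant) parasites were read out by the parasite lactate dehydrogenase (pLDH) assay. […] Most individual values varied less than 2× (maximum 3×).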

The nature of data set [3]: Aqueous solubility of compound in phosphate buffer saline at pH 6.5 incubated for 20 hrs under shaking condition by shake-flask method based HPLC-DAD analysis. It is filed as physicochemical. Conditions: phosphate buffered saline. The essentials:
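Equilibrium aqueous solubility was measured at pH 6.5 using a miniaturized shake-flask method.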

The next data set has as its system CHO. Put plainly: Cytotoxicity against CHO cells assessed as reduction in cell viability by MTT assay. It is filed as cell-based, Cricetulus griseus. The following applies: chinese hamster. The essentials: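 Cytotoxicity was measured in Chinese hamster ovary (CHO) cells and reported as CC50. The selectivity index is CC50 divided by NF54 IC50.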
The nature of data set [4]: Selectivity index, ratio of CC50 for cytotoxicity against CHO cells assessed as reduction in cell viability to IC50 for antiplasmodial activity against multidrug-sensitive Plasmodium falciparum NF54 assessed as reduction in parasite growth. The class given is toxicity, cell-based. The following applies: hamster, read-out: Ratio CC50/IC50.
Data set [5] in a line: Cmax in Balb/C mouse at 2 mg/kg, iv by LC-MS/MS analysis. Details: route intravenous, dose 2 mg/kg. It is filed as ADME, organism-based. The following applies: in vivo. The essentials:
(§1)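 Healthy Balb/c mice dosed i.v. or orally. Parameters come from non-compartmental analysis of compound concentration over time. […] Clearance is blood clearance (CL_b).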

The nature of data set [6]: Cmax in Balb/C mouse at 20 mg/kg, po by LC-MS/MS analysis. It is filed as ADME, organism-based. The arrangement: route oral, dose 20 mg/kg. Conditions: in vivo. The method in brief:
as §1

A short description of data set [7]: Tmax in Balb/C mouse at 20 mg/kg, po by LC-MS/MS analysis. Conditions: in vivo. The class given is ADME, organism-based. The essentials: (§2)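 Healthy Balb/c mice were given the compound i.v. or orally. Parameters come from non-compartmental analysis: AUC from 0 h to t_last, blood clearance, volume at steady state, terminal half-life, Tmax. Oral bioavailability F is derived from the i.v. and p.o. data.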

Data set [8] in a line: Terminal half life in Balb/C mouse at 2 mg/kg, iv by LC-MS/MS analysis. The class given is ADME, organism-based. Conditions: in vivo, read-out: beta t1/2 (converted). The essentials:
as §2

Data set [9] in a line: Terminal half life in Balb/C mouse at 20 mg/kg, po by LC-MS/MS analysis. The following applies: in vivo, read-out: beta t1/2 (converted). The class given is ADME, organism-based. The essentials:
as §2

Data set [10] can be described thus: Clearance in Balb/C mouse blood at 2 mg/kg, iv by LC-MS/MS analysis. The class given is ADME, organism-based. Conditions: whole blood. The essentials: as §1
The nature of data set [11]: Volume of distribution at steady state in Balb/C mouse at 2 mg/kg, iv by LC-MS/MS analysis. The class given is ADME, organism-based. Conditions: in vivo, read-out: Vdss. The method in brief: as §2
Data set [12] in a line: AUC (0 to t) in Balb/C mouse at 2 mg/kg, iv by LC-MS/MS analysis. The following applies: in vivo. It is filed as ADME, organism-based. The arrangement: dose 2 mg/kg. The method in brief: as §1
The nature of data set [13]: AUC (0 to t) in Balb/C mouse at 20 mg/kg, po by LC-MS/MS analysis. The class given is ADME, organism-based. Details: dose 20 mg/kg. Conditions: in vivo. The essentials:
as §1

Data set [14] is described as follows: Oral bioavailability in Balb/C mouse at 20 mg/kg by LC-MS/MS analysis. The class given is ADME, organism-based. The following applies: in vivo. The method in brief: as §2
Data set [15] is described as follows: Ratio of unbound average drug concentration in Balb/c mouse at 20 mg/kg, po measured at 24 hrs to IC50 for antiplasmodial activity against multidrug-sensitive Plasmodium falciparum NF54 asexual blood stage assessed as reduction in parasite growth after 72 hrs by LDH assay. Conditions: in vivo. The class given is organism-based.
Another data set has as its system Plasmodium berghei. Put plainly: Antiplasmodial activity against luciferase-expressing Plasmodium berghei sporozoites liver stage infected in human HepG2 cells expressing GFP-CD81 fusion protein incubated for 48 hrs by luciferase reporter gene based bioluminescence assay. It is filed as functional, organism-based. Conditions: HepG2, 48 h. The method in brief: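 Liver-stage activity was measured in vitro with rodent P. berghei sporozoites. Values are the mean of 3 technical replicates from the luciferase assay; individual values varied less than 2×.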
In general terms: In a reporter assay the amount or activity of a reporter protein is the signal.

The test system of data set [16] is Plasmodium falciparum. The data set is described as follows: Antiplasmodial activity against early stage (I to III) Plasmodium falciparum NF54 gametocytes incubated for 48 hrs under hypoxia condition by luciferase reporter gene assay. It is filed as functional, organism-based. Conditions: NF54, 48 h.
Data set [17] relates to Plasmodium falciparum. The data set is described as follows: Antiplasmodial activity against late stage (IV/V) Plasmodium falciparum NF54 gametocytes incubated for 48 hrs under hypoxia condition by luciferase reporter gene assay. The class given is functional, organism-based. The following applies: NF54, 48 h.
Data set [18] relates to Plasmodium falciparum. The data set is described as follows: Antiplasmodial activity against late stage (IV/V) Plasmodium falciparum NF54 gametocytes at 5 uM incubated for 48 hrs under hypoxia condition by luciferase reporter gene assay relative to control. The class given is functional.
The test system of a further data set is Hemozoin. Put plainly: Inhibition of beta-hematin formation assessed as reduction in hemozoin formation incubated for 5 hrs by NP40 detergent-mediated assay. The method in brief:
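Synthetic hemozoin (β-hematin) formation is driven by the detergent Nonidet P-40. Pyridine is then added to detect unreacted hematin. IC50 is derived from this read-out.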

The test system of data set [19] is Plasmodium falciparum. Put plainly: Antiplasmodial activity against early ring-stage synchronized Plasmodium falciparum assessed as increase in free heme after 32 hrs by Giemsa-staining based haemocytometric counting method. The class given is functional, organism-based. The essentials:
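Whole-parasite cell fractionation assay run as a dose response. Free heme and hemozoin were measured intracellularly across increasing compound concentrations.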

Data set [20] concerns Plasmodium falciparum. Put plainly: Antiplasmodial activity against early ring-stage synchronized Plasmodium falciparum assessed as decrease in hemozoin formation after 32 hrs by Giemsa-staining based haemocytometric counting method. The class given is functional, organism-based.
Data set [21] can be described thus: Apparent intrinsic clearance in mouse liver microsomes at 0.1 uM in presence of NADPH by LC-MS/MS analysis. It is filed as ADME, Microsome. The essentials: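 Compound was incubated with mouse liver microsomes for 30 min. Apparent intrinsic clearance (CL_int,app) is reported in μL/min/mg.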
(In general: Liver microsomes are vesicles of endoplasmic reticulum, rich in cytochrome P450 enzymes.)

The target of data set [22] is Voltage-gated inwardly rectifying potassium channel KCNH2 (Homo sapiens, UniProt Q12809). The data set is described as follows: Inhibition of human ERG by patch clamp method. (In patch-clamp work, channel activity is measured electrically.)
Chain of Voltage-gated inwardly rectifying potassium channel KCNH2 (Q12809 whole entry): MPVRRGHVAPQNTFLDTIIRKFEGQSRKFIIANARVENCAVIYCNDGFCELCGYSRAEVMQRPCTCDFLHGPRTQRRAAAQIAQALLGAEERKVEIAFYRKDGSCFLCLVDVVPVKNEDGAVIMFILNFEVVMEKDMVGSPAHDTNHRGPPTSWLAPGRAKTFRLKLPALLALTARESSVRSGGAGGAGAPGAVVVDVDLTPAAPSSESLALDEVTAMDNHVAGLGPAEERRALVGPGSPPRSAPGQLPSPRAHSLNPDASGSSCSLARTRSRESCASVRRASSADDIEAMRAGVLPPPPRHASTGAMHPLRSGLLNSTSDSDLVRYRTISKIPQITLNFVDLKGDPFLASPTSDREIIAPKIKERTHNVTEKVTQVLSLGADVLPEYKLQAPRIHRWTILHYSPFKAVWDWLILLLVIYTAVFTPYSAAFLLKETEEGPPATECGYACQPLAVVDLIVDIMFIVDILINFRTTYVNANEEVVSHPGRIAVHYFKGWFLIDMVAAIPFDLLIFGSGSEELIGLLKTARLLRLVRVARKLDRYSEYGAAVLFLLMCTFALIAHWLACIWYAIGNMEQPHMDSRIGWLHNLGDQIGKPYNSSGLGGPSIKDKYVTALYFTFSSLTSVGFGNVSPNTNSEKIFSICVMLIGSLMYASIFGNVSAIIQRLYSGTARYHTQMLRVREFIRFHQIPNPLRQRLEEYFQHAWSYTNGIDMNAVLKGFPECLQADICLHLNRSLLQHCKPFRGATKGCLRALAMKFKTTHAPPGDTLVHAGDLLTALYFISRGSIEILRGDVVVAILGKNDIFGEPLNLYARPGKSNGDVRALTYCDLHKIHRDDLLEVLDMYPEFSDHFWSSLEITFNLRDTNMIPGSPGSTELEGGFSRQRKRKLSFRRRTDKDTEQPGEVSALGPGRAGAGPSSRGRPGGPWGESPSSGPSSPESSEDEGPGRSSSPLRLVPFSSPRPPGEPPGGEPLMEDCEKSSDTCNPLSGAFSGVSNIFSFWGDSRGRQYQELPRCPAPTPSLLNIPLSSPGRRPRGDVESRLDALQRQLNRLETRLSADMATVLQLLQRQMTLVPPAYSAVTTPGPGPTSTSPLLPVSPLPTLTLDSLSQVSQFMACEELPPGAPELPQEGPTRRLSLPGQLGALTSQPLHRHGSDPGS
Data set [23] is described as follows: Dissociation constant, pKa of compound. It is filed as physicochemical.

Turning to `Cn1ccnc1N1CCN(CC2CCN(c3nccc4[nH]c(-c5cc(F)cc(F)c5)nc34)CC2)CC1`, the half-inhibitory concentration (IC50) was 29 nM in the data set on Plasmodium falciparum [1] and 53 nM with Plasmodium falciparum [2]. For the same molecule, the thermodynamic solubility at 20 h in [3] is 135 µM (≈ 66.5 µg/mL). In addition, in the data set on CHO, the CC50 worked out at 33000 nM. In addition, the selectivity ratio in data set [4] came to 1140. The values for the highest concentration (Cmax) in [5] and in [6] were 1600 nM and 1700 nM, respectively. Moreover, the Tmax in data set [7] stood at 2.3 h. In addition, the half-life in [8] is 12.2 h; in data set [9], 9.2 h. The same molecule had a clearance in data set [10] of 9 mL/min/kg. The Vd in data set [11] is 6 L/kg. Moreover, the values for the AUCt in [12] and in [13] were 7.88 µM·h and 19 µM·h, respectively. Further, the bioavailability in [14] is 24%. Moreover, the Ratio in data set [15] is reported as 1.5.
With `NC1CCN(c2nccc3[nH]c(-c4cccc(OC(F)(F)F)c4)nc23)CC1`, the 50% inhibitory concentration (IC50) in the data set with Plasmodium falciparum [1] stood at 73 nM; in the data set with Plasmodium falciparum [2], 1200 nM; with Plasmodium berghei it was 14000 nM; with Plasmodium falciparum [16], 780 nM; in the data set on Plasmodium falciparum [17], 2800 nM; in the data set with Hemozoin, 148000 nM. For the same molecule, in [3], the thermodynamic solubility at 20 h is 200 µM (≈ 75.5 µg/mL). The CC50 in the data set on CHO is 42000 nM. The same molecule yielded an inhibition at 5 µM with Plasmodium falciparum [18] of 95%. In addition, the Activity result in the data set with Plasmodium falciparum [19] and with Plasmodium falciparum [20] was “Dose-dependent effect” throughout.
As for `CN1CCC(N2CCN(c3nccc4[nH]c(-c5ccc(F)c(F)c5)nc34)CC(F)(F)C2)CC1`, the concentration for half-maximal inhibition (IC50) in the data set on Plasmodium falciparum [1] turned out to be 59 nM; in the data set on Plasmodium falciparum [2] it was 160 nM. For the same molecule, in [3], the thermodynamic solubility at 20 h is 180 µM (≈ 83.2 µg/mL). In the data set with CHO, the CC50 amounted to 33000 nM. For the same molecule, the CLH in data set [21] was found to be 33 µL/min/mg.
As for `Fc1ccc(-c2nc3c(N4CCNCC4)nccc3[nH]2)cc1F`, the half-inhibitory concentration (IC50) with Plasmodium falciparum [1] is 170 nM; in the data set on Plasmodium falciparum [2], 970 nM; in data set [22] it was 3400 nM. This molecule also gave a solubility (thermodynamic) at 20 h in data set [3] of 150 µM (≈ 47.3 µg/mL). Also, the CC50 in the data set on CHO was found to be 8100 nM.
Regarding `Fc1cc(F)cc(-c2nc3c(N4CCC(CN5CCN(CC(F)(F)F)CC5)CC4)nccc3[nH]2)c1`, the results for the half-maximal inhibitory concentration (IC50) (in the data set with Plasmodium falciparum [1]; in the data set with Plasmodium falciparum [2]; in data set [22]) were 75 nM, 160 nM and ≤ 3000 nM, respectively. The molecule also registered a solubility (thermodynamic) at 20 h in data set [3] of 180 µM (≈ 89 µg/mL). Besides, the CC50 in the data set on CHO was 40000 nM.
On the same counts, the results for `CN1CCN(CC2CCN(c3nccc4[nH]c(-c5cc(F)cc(F)c5)cc34)CC2)CC1` are 14 nM, 92 nM, 5000 nM, 140 µM (≈ 59.6 µg/mL) and 2600 nM.
Consider `CN1CCCN(c2nccc3[nH]c(-c4ccc(F)c(F)c4)nc23)CC1`, for which the IC50 amounted to 61 nM with Plasmodium falciparum [1], 100 nM with Plasmodium falciparum [2] and 400 nM in [22]. This molecule also had a thermodynamic solubility at 20 h in [3] of 170 µM (≈ 58.4 µg/mL). Besides, the half-maximal cytotoxic concentration (CC50) in the data set on CHO turned out to be 14000 nM. The CLH in data set [21] stood at 145 µL/min/mg.
With `CN1CCN(CC2CCN(c3nccc4[nH]c(-c5cccc(OC(F)(F)F)c5)nc34)CC2)CC1`, the half-maximal inhibitory concentration (IC50) was < 20 nM in the data set with Plasmodium falciparum [1] and 12 nM in the data set on Plasmodium falciparum [2]. The solubility (thermodynamic) at 20 h in data set [3] was 200 µM (≈ 94.9 µg/mL). The CC50 with CHO stood at 950 nM. The selectivity ratio in [4] amounted to 47.
As for `Fc1cc(F)cc(-c2nc3c(N4CCC(N5CCOCC5)CC4)nccc3[nH]2)c1`, in data set [23], the pKa came to 7.4.
Turning to `Fc1ccc(-c2nc3c(N4CCCN(CC5CC5)CC4)nccc3[nH]2)cc1F`, the 50% inhibitory concentration (IC50) with Plasmodium falciparum [1] was 20 nM; with Plasmodium falciparum [2], 77 nM; in the data set on Plasmodium berghei, 17000 nM; in the data set on Plasmodium falciparum [16] it was 5300 nM. In addition, the solubility (thermodynamic) at 20 h in [3] was 200 µM (≈ 76.7 µg/mL). In addition, in data set [4], the selectivity ratio was 850. This molecule also returned an inhibition at 5 µM with Plasmodium falciparum [18] of 48%.

Usually IC50 stands for the point on the concentration scale where inhibition reaches its midpoint. For orientation: solubility (thermodynamic) means the concentration in solution at equilibrium with solid. As a reminder, the CC50 is the concentration that lowers cell viability or growth by half. What is called Cmax is the maximum level reached in the sampled fluid or tissue. In general, Tmax refers to the time at which the peak concentration occurs. A word on the clearance: it is a measure of how efficiently the substance is removed, as volume per time. One may read the bioavailability as dose-corrected exposure relative to a reference, in per cent. Low readings indicate poor availability, high ones good availability. As a reminder, the inhibition is the relative decrease from the control value, in per cent. Higher therefore signals a strong effect. In general, pKa refers to the negative logarithm of the acid dissociation constant. Lower therefore signals a stronger acid or weaker base.
